# Most compounds without a hit are left out; they make up all but 1.4% or so of the library.
# mABHD4 FP – ABHD4 (mouse) inhibition, primary FP screen. Q8VD66. inhibition, % at 8.92 µM. AID 720543. purified mABHD4, FP-Rh probe fluorescence polarization. 0.54% of 370,000 active;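 active = inhibition exceeding the mean over every tested compound plus 3 SD, cut at about 30% in these data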
#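 Test system: mABHD4 protein | Buffer or medium: HEPES pH 7.0 buffer, 150 mM NaCl, 0.01% Pluronic F-127 | Probe or stimulus: FP-Rh fluorescent activity-based probe, added after compound pre-incubation | Timing: Pre-incubation 45 min, probe exposure 60 min, at 25 °C | Technique: Fluorescence polarization, excitation 525 nm, emission 598 nm, BODIPY TMR filters | Repeats: Single well per compound (singlicate)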
# RBBP9 inhibitor – inhibitors of human serine hydrolase RBBP9 | O75884 | 0.2% of 220,000 active | inhibition, % at 7.94 µM | recombinant RBBP9, FP-Rh probe fluorescence polarization;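 active = inhibition above the campaign mean of all tested compounds plus 3 SD, cut at about 14% in these data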
# Target sequence (O75884 whole entry, looked up): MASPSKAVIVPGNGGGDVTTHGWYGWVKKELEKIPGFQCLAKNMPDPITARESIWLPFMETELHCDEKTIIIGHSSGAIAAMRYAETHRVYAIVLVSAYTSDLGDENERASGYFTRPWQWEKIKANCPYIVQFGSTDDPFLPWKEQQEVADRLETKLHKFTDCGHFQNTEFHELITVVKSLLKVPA
#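 system = RBBP9 protein | input = RBBP9 at 2.5 µM in dispensed solution, before mixing | measured by = fluorescence polarization (mP), excitation 525 nm, emission 598 nm | incubation = enzyme-compound preincubation 30 min, then probe labeling 45 min, 25 °C | buffer or medium = Tris-NaCl-Pluronic buffer, pH 8.0 | compound = single dose 7.94 µM | also added = FP-Rh probe, 375 nM dispensing solution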
# HTRA1 inhibitor – HTRA1 (human) protease inhibition. 0.5% of 340,000 active. recombinant HTRA1, FP-rhodamine activity-based probe, fluorescence polarization. Q92743. AID 504803. inhibition, % at 5.96 µM; in the data active = inhibition above about 36%
# Target sequence (Q92743 whole entry, looked up): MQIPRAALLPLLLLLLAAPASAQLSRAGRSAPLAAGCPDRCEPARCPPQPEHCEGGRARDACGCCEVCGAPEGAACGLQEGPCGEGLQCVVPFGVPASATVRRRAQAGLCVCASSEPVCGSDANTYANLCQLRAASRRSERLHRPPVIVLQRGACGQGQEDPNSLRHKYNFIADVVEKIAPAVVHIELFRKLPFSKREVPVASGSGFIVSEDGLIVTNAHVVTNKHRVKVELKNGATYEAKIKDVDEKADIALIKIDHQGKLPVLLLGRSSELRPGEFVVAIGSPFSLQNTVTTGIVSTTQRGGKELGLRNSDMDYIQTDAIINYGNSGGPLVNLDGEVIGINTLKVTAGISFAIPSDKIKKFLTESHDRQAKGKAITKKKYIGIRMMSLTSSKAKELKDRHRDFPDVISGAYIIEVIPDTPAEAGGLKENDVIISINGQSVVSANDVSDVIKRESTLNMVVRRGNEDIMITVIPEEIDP
# SIAE primary – inhibitors of human sialic acid acetylesterase SIAE; inhibition, % at 9.66 µM; SIAE FP-Rh probe binding, fluorescence polarization; AID 1053197; 0.69% of 370,000 active; Q9HAT2;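 active = inhibition above a cutoff: mean of compounds within the control limits plus 3 SD of those, cut at about 17% in these data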
# SIAE confirm – confirmation of human SIAE inhibitors | shares compounds with SIAE primary | SIAE FP-Rh activity-based probe, fluorescence polarization | inhibition, % at 9.66 µM | 13% of 2,300 active | AID 1117263;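 active = mean inhibition of the replicates above the hit cutoff set in the primary screen, cut at about 17% in these data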;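 note: inhibitors lower polarization as more probe stays unbound to SIAE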
# Numbers stand for hits; – = inactive; · = no result given.
SMILES,mABHD4 FP,RBBP9 inhibitor,HTRA1 inhibitor,SIAE primary,SIAE confirm
O=C(Nc1nnc(-c2cccs2)o1)c1ccco1,–,–,–,19,–
CC12CCC=CC1=C(C=O)C1C2CCC2(C)C(O)CCC12 (configuration not stated),–,·,–,–,·
CCOC(=O)c1sc(Nc2nc3cc4c(cc3s2)OCO4)cc1C,–,–,–,19.0,–
Clc1ccc(N=c2ssnc2Cl)cc1,–,–,–,–,·
O=[N+]([O-])c1ccc(N=Nc2ccc(O)cc2O)cc1,–,–,–,–,·
Cc1cc(C)c2sc(N(CCCN(C)C)C(=O)c3ccc(S(=O)(=O)N4CCc5ccccc5C4)cc3)nc2c1,·,·,–,·,·
O=C(NC(c1ccccc1)c1cc(Cl)c2cccnc2c1O)c1cccnc1 (configuration not stated),–,–,·,–,·
COc1cc(-c2coc3c(C(=O)NCc4ccc(C(F)(F)F)cc4)cccc23)ccc1O,–,·,·,–,·
CCn1c(-c2ccccc2)csc1=Nc1ccc(O)cc1,–,–,–,25.3,–
C=C1CCC[C@]2(C)C[C@H]3OC(=O)C(CNCCN(CC)CC)[C@H]3CC12 (some centres not stated),–,·,–,22,–
COc1ccc(C=CC(=O)c2ccc([N+](=O)[O-])cc2)cc1,–,·,–,–,·
CCOc1ccccc1OCCC(=O)NNC(=O)Cn1nc(C)cc1C,–,·,–,17.5,–
NC(=S)N/N=C1\CCOc2ccc(Cl)cc21,–,–,–,18.5,–
C#CC1(N2CCCCC2)CCCCC1,–,·,–,–,·
CCCCNC(=O)CS(=O)Cc1nc(-c2cccc(C)c2)oc1C (configuration not stated),–,–,–,26,–
CCOc1ccc2c(c1)C(=O)c1cc(OCC(=O)O)ccc1-2,–,–,–,–,·
CC1(C(=O)NS(=O)(=O)C2CC2)CCCN(C(=O)c2ccc3c(c2)OCO3)C1 (configuration not stated),–,·,·,–,·
Cc1cccc(N=C2NC(=O)/C(=C/C=C/c3ccco3)S2)c1C,–,–,–,18,–
Cc1ccc(N=C2NC(=O)/C(=C/C=C/c3ccco3)S2)cc1,–,–,–,–,·
CN(C)c1ccc(N=Cc2nc(-c3ccccc3)oc2O)cc1,–,–,–,18,–
CS(=O)(=O)N(CC(=O)N1CCCCC1)c1cccc(F)c1,–,–,–,–,·
CN(Cc1ccccc1C(F)(F)F)C(=O)C1CCC(=O)N(CC2CCCCC2)C1 (configuration not stated),–,·,–,–,·
COC(=O)C1CN(Cc2ccc(C)cc2)CCS(=O)(=O)N1Cc1cn(Cc2ccc(F)cc2)nn1 (configuration not stated),–,·,·,60,–
CCN(CC)CCN1C(=O)C(=O)/C(=C(/O)c2c(C)[nH]c(C(=O)OC)c2C)C1c1ccccc1OC (configuration not stated),–,–,–,–,·
O=C(Nc1ccc(F)c(Cl)c1)c1ccc2sc([C@H]3C[C@H](O)[C@@H](CO)O3)nc2c1,–,·,·,–,·
SMILES,mABHD4 FP,RBBP9 inhibitor,HTRA1 inhibitor,SIAE primary,SIAE confirm
Cc1cc(N2CCN(C(=O)OC(C)(C)C)C[C@H]2C)ccc1N1CCS(=O)(=O)CC1,–,·,·,–,·
O=C(O)c1ccc(S(=O)(=O)NC2CCCc3ccccc32)cc1 (configuration not stated),–,–,–,–,·
COc1ccc2oc(=O)c(C(=O)NCc3ccc(F)cc3)cc2c1,–,·,–,62.2,–
COc1ccc(OCCC(=O)Nc2ccc(S(N)(=O)=O)cc2)cc1,–,·,–,18,–
C=CCNC(=O)c1ccc(-c2nc(-c3ccccc3)cs2)cc1,–,–,–,–,·
O=C(c1cccc(C(=O)N2CCN(c3ncccn3)CC2)c1)N1CCN(c2ncccn2)CC1,–,–,–,–,·
CCOC(=O)C(C)N1CC(=O)N(c2ccccc2)C1=O (configuration not stated),–,·,–,17.6,–
C=C(C)c1cccc(C(C)(C)NC(=O)Nc2ccc3[nH]c(=O)[nH]c3c2)c1,–,–,–,19,–
CN(C)c1ccc(/C=[N+](\[O-])C2N(c3ccccc3)C(=S)SC2(C)C)cc1 (configuration not stated),–,–,–,26,–
CN(CCOC(=O)c1cc2ccccc2o1)C1CN(Cc2cn(Cc3ccc([N+](=O)[O-])cc3)nn2)S(=O)(=O)C1 (configuration not stated),–,·,·,–,·
CCOc1cc(/C=C/C(=O)OCC(=O)N(CC)C2CCS(=O)(=O)C2)cc(Cl)c1OC (configuration not stated),–,·,–,–,·
CCCn1c(=O)[nH]c(=O)c2c1nc(-c1ccc(C#N)cc1)n2CCOC,–,·,–,17,–
Oc1c(Br)cc(Br)cc1C=Nc1cccc2ncccc12,–,·,–,21.9,–
COc1ccc(NS(=O)(=O)c2cccs2)cc1S(=O)(=O)N1CCCCC1,–,·,–,19,–
O=C(NCCO)c1cc2ccccc2cc1O,–,–,–,–,·
CC(C)=C1C(=O)NN(c2cccc(Cl)c2)C1=O,–,–,–,–,·
CC(=O)c1coc2c1cc(O)c1ccccc12,–,–,–,–,·
CCC1CCC2(CC1)NC(=O)N(CC(=O)NCc1ccccc1Cl)C2=O (configuration not stated),–,·,–,17,–
O=C(COC(=O)/C=C/c1ccccc1)NCc1ccc(Cl)cc1,–,–,–,–,·
C[C@H]1COc2cccc(F)c2S(=O)(=O)N1C,–,·,·,–,·
Cc1cc2nc(C)c(Cl)c(=O)n2[nH]1,–,–,–,35,–
CCC(C)NC(=O)CS(=O)Cc1nc(-c2cccc(C)c2)oc1C (configuration not stated),–,–,–,25,–
NNC(=O)CC1=NNC(=O)C1,–,·,–,19.1,–
COc1ccc(/C=N/NC(=O)c2c(Br)cnn2C)c2ccccc12,–,·,–,–,·
Cc1cc(C(=O)Nc2ccc(Nc3ccccc3)cc2)ccc1[N+](=O)[O-],–,·,–,19.1,19.1
SMILES,mABHD4 FP,RBBP9 inhibitor,HTRA1 inhibitor,SIAE primary,SIAE confirm
CSCc1cc(N2CCCC2)nc(-c2ccccc2)n1,–,–,–,19,–
O=C(Nc1ccccc1)Nc1csc2ccccc12,–,–,·,18,–
Cc1nn(-c2ccccc2)c2c1C(c1ccc(Br)s1)C(C#N)=C(N)O2 (configuration not stated),·,–,–,·,·
COCCn1c(-c2ccc(C#N)cc2)nc2c1c(=O)[nH]c(=O)n2Cc1ccccc1,–,–,–,–,·
c1cc2c3c(cccc3c1)NC(c1ccc3c(c1)OCO3)N2,–,·,–,28,–
Cc1c(C2(O)CCCCC2)[nH]c2ccc(C#N)cc12,–,·,–,18,–
Cc1ccc(CN(C)C(=O)c2ccc(S(=O)(=O)N3CCCCCC3)cc2)o1,–,·,–,17,–
COc1ccc(NC(=O)c2ccc(-c3ccc([N+](=O)[O-])cc3)o2)cc1OC,–,–,–,19.0,–
CCOc1cccc(/C=N/N2CCN(c3ccc(Cl)cc3)CC2)c1O,–,·,–,21,–
